Measured values as given in ChEMBL document CHEMBL1152785, “Synthesis and biological evaluation of a series of novel inhibitor of Nek2/Hec1 analogues” (J Med Chem, 2009).
Active and inactive are the calls of the source. No cut-off for these calls is given here.

Key:
[1] = system: MDA-MB-231; experiment: Cytotoxicity against human MDA-MB-231 cells after 4 days XTT assay; type: functional, cell-based; conditions: MDA-MB-231, 96 h
How it was run: (§1)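 XTT assay with four-day drug treatment. Cells were plated one day before dosing and drug was added on day 2. XTT was read on day 5 after drug addition by absorbance at 595 nm. Absorbance was converted to percent survival against mock-treated cells to give dose-dependent cytotoxicity. Triplicate sets. HeLa, MDA-MB231 and MDA-MB468 were maintained in DMEM with 10% FBS.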

[2] = system: MDA-MB-468; experiment: Cytotoxicity against human MDA-MB-468 cells after 4 days by XTT assay; type: functional, cell-based; conditions: MDA-MB-468, 96 h; how it was run: as §1
[3] = system: HeLa; experiment: Cytotoxicity against human HeLa cells after 4 days by XTT assay; type: functional, cell-based; conditions: 96 h; how it was run: as §1
[4] = system: K562; experiment: Cytotoxicity against human K562 cells after 4 days by XTT assay; type: functional, cell-based; conditions: K562, 96 h
[5] = target: T1, Serine/threonine-protein kinase Nek2 (Homo sapiens) (UniProt P51955); experiment: Binding affinity to NeK2 in human HeLa cell extract by affinity pulldown assay; type: cell-free
T1 sequence (whole entry): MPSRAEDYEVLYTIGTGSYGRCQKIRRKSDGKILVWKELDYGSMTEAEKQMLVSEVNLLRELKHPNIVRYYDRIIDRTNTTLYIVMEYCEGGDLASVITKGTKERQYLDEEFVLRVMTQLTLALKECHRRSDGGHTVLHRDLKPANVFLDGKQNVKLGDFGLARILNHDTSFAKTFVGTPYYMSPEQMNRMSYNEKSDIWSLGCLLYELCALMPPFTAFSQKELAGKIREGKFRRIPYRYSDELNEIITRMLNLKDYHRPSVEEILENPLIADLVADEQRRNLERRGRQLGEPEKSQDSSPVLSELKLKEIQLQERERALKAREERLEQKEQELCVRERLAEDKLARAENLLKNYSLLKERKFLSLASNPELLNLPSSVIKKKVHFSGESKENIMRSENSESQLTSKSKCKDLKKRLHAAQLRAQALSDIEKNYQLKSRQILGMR
How it was run: (§2)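 Compounds were conjugated to affi-gel matrix. HeLa cell extract was incubated with control or compound-conjugated matrices and the precipitates were washed thoroughly. Bound proteins were resolved by SDS-PAGE and Western blotted for Hec1 and Nek2. Whole cell extract served as input, in duplicates.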

[6] = system: HeLa; experiment: Anticancer activity against human HeLa cells assessed as reduction of Nek2 level at 6.25 uM by Western blot assay; type: functional, cell-based
How it was run: (§3)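 HeLa cells in DMEM with 10% FBS were treated with compound at 6.25 μM and harvested at various time points. Extracts were run on SDS-PAGE and Western blotted for Nek2 and Hec1, with p84 (nuclear matrix protein) as loading control. Nek2 level was followed over time after treatment.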

[7] = system: HeLa; experiment: Anticancer activity against human HeLa cells assessed as reduction of Nek2 level at 6.25 uM after 8 to 11 hrs by Western blot assay; type: functional; parameters: scale not given: the % may be the effect or the level left; how it was run: as §3
[8] = target: T2, Kinetochore protein NDC80 homolog (Homo sapiens) (UniProt O14777); experiment: Inhibition of Hec1/Nek2 complex in human Hela cells assessed as mitotic abnormality with multipolar spindle configuration at 3.75 uM after 24 hrs by immuno-fluorescent staining; type: cell-based
T2 sequence (whole entry): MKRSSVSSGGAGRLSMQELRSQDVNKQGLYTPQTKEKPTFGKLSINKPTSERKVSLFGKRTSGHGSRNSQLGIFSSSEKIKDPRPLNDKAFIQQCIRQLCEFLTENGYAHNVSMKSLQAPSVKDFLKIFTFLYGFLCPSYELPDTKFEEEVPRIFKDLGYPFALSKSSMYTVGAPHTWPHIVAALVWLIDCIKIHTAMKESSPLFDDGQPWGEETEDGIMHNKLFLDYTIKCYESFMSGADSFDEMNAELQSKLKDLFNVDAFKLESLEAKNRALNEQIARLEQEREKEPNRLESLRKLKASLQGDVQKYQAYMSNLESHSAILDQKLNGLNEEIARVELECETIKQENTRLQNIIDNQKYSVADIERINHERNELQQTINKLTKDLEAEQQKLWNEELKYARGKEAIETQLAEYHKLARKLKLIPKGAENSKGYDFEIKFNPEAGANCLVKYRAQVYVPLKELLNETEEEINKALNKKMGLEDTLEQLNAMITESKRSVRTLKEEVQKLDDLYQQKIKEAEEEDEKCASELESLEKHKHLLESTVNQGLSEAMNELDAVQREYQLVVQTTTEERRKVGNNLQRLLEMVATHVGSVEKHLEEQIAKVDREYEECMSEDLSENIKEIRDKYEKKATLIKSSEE
How it was run: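 HeLa cells were treated with compound at 3.75 μM or buffer mock for 24 h. Cells were immunostained for α-tubulin and γ-tubulin with DAPI for DNA. Mitotic cells were examined for spindle pole number, i.e. multipolar spindles.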

[9] = system: HeLa; experiment: Anticancer activity against human HeLa cells expressing H2B-GFP assessed as increase in rate of chromosome misalignment at 2.5 uM after 24 hrs; type: functional, cell-based
How it was run: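 HeLa cells expressing the chromosome marker H2B-GFP were treated with compound at 2.5 μM. The incidence of metaphase chromosome alignment was scored. Triplicate sets were measured to give averages and deviations.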

[10] = system: HeLa; experiment: Induction of apoptosis in human HeLa cells assessed as morphological changes with membrane bubbling at 2.5 uM; type: functional, cell-based
How it was run: (§4)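 HeLa cells were treated with compound at 2.5 μM, with buffer as mock control. Phase contrast images were taken at various time points to assess dying-cell morphology such as membrane bubbling. Cell cycle profiling was done by FACS at 72 h.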

[11] = system: HeLa; experiment: Cell cycle arrest in human HeLa cells assessed as accumulation at subG1 phase at 2.5 uM after 72 hrs by FACS analysis; type: functional; how it was run: as §4
[12] = target: T2, Kinetochore protein NDC80 homolog (Homo sapiens); experiment: Inhibition of Hec1/Nek2 complex in human Hela cells assessed as mitotic abnormality with multipolar spindle configuration at 3.75 uM after 24 hrs by immuno-fluorescent staining
[13] = target: T2, Kinetochore protein NDC80 homolog (Homo sapiens); experiment: Binding affinity to Hec1 in human HeLa cell extract by affinity pulldown assay; type: cell-free; how it was run: as §2
[14] = system: HeLa; experiment: Anticancer activity against human HeLa cells assessed as reduction of Nek2 level at 25 uM by Western blot assay; type: functional, cell-based

SMILES	IC50 [1] [µM]	IC50 [2] [µM]	IC50 [3] [µM]	IC50 [4] [µM]	further results
COc1ccc(C(=O)Nc2nc(-c3c(C)cc(C)cc3C)cs2)c(O)c1	11.8	14.4	14.4	14.8	
Cc1ccc(-c2csc(NC(=O)c3cncn3C)n2)c(C)c1	> 25	> 25	> 25	> 25	
Cc1cc(C)c(-c2csc(NC(=O)c3cncn3C)n2)c(C)c1	6.8	10.7	11.2	10.1	
Cc1cc(C)c(-c2csc(NC(=O)c3ccccc3)n2)c(O)c1	11.8	> 40	13.1	11.9	
COc1ccccc1C(=O)Nc1nc(-c2c(C)cc(C)cc2C)cs1	> 40	> 40	> 40	> 40	
Cc1cc(C)c(-c2csc(N)n2)c(C)c1	> 40	> 40	> 40	> 40	
Cc1cc(C)c(-c2csc(NC(=O)N3CCOCC3)n2)c(C)c1	1.6	4.2	2.5	3.8	Activity [5]: inactive; Activity [6]: Active; Activity [7]: 50%; Activity [8]: Active; Activity [9]: Active; Activity [10]: Active; Activity [11]: 20.1%; Activity [12]: Active
Cc1cc(C)c(-c2csc(NC(=O)c3nccs3)n2)c(C)c1	4.7	11.8	11.2	14.5	
Cc1ccc(-c2csc(NC(=O)c3cnccn3)n2)c(C)c1	> 25	> 25	> 25	> 25	
Cc1cc(C)c(-c2csc(NC(=O)c3ccc(O)cc3O)n2)c(C)c1	22.5	21.3	> 40	> 40	
Cc1ccc(-c2csc(NC(=O)c3cccnc3)n2)c(C)c1	4.1	5.5	5.8	8.2	
Cc1ccc(-c2csc(NS(=O)(=O)c3ccccc3)n2)c(C)c1	> 40	> 40	> 40	> 40	Activity [13]: inactive; Activity [14]: inactive; Activity [11]: 2.9%
Cc1cc(C)c(-c2csc(NC(=O)c3cnccn3)n2)c(C)c1	3.2	4.7	5.7	5.9	
Cc1ccc(-c2coc(NC(=O)c3ccccc3)n2)c(C)c1	14.4	16	18.6	19.2	
COc1ccc(C(=O)Nc2nc(-c3c(C)cc(C)cc3C)cs2)c(OC)c1	9.7	11.2	13.6	9.5	
Cc1cc(C)c(-c2csc(N(C)C(=O)c3ccccc3)n2)c(C)c1	11.6	10.8	14.1	9.2	
COc1ccc(C(=O)N(C)c2nc(-c3c(C)cc(C)cc3C)cs2)c(OC)c1	10.6	18.7	> 40	15.5	

SMILES	IC50 [1] [µM]	IC50 [2] [µM]	IC50 [3] [µM]	IC50 [4] [µM]	further results
Cc1cc(C)c(-c2csc(N(CC(=O)O)C(=O)c3ccccc3)n2)c(C)c1	> 40	> 40	> 40	> 40	
CCOC(=O)CN(C(=O)c1ccccc1)c1nc(-c2c(C)cc(C)cc2C)cs1	15.8	20.2	22.2	20.2	
Cc1ccc(-c2csc(N)n2)c(C)c1	> 40	> 40	> 40	> 40	
Cc1cc(C)c(-c2csc(NC(=O)c3ccccc3)n2)c(C)c1	1.7	2.1	2.4	2.5	Activity [13]: Active; Activity [5]: inactive; Activity [6]: Active; Activity [7]: 50%; Activity [8]: Active; Activity [9]: Active; Activity [10]: Active; Activity [11]: 19.9%; Activity [12]: Active
Cc1ccc(-c2csc(NC(=O)N3CCOCC3)n2)c(C)c1	5.8	4	4.7	4.2	
Cc1ccc(-c2csc(NC(=S)c3ccccc3)n2)c(C)c1	21.1	19.6	18.6	22.9	
Cc1ccc(-c2csc(N(C)C(=O)c3ccccc3)n2)c(C)c1	13.5	16	20.2	14.8	
Cc1cc(C)c(-c2csc(NC(=O)c3ccccc3C(F)(F)F)n2)c(C)c1	5.9	4.1	10.6	7.5	
Cc1cc(C)c(-c2csc(NC(=O)c3ccccn3)n2)c(C)c1	4.1	2.3	5.2	4.9	
Cc1cc(C)c(-c2csc(NC(=O)c3cccnc3)n2)c(C)c1	3.2	3	3.6	3.9	
Cc1ccc(-c2csc(NS(=O)(=O)Cc3ccccc3)n2)c(C)c1	> 40	> 40	> 40	> 40	
COc1cc(C)cc(C)c1-c1csc(NC(=O)c2ccccc2)n1	7.2	10.7	10.6	7.3	
COc1ccc(C(=O)Nc2nc(-c3ccc(C)cc3C)cs2)c(OC)c1	23.4	> 40	> 40	> 40	
Cc1ccc(-c2csc(NC(=O)c3nccs3)n2)c(C)c1	2.9	6.2	7.4	10.1	
COc1ccc(C(=O)/N=c2\scc(-c3c(C)cc(C)cc3C)n2C)c(OC)c1	22.1	21	22	23.7	
Cc1ccc(-c2csc(NC(=O)c3ccncc3)n2)c(C)c1	1.1	3.4	1.6	1.2	Activity [5]: inactive
Cc1ccc(-c2csc(NC(=O)c3ccccn3)n2)c(C)c1	7.5	6.2	14.5	13.3	
